Data taken from ChEMBL document CHEMBL1128739, “Structure-activity relationships in the 8-amino-6,7,8,9-tetrahydro-3H-benz[e]indole ring system. 2. Effects of 8-amino nitrogen substitution on serotonin receptor binding and pharmacology” (J Med Chem, 1995).
Active and inactive are the calls of the source. No cut-off for these calls is given here.

How the values were obtained:
[1] = biological target: 5-hydroxytryptamine receptor 1D (Homo sapiens, UniProt P28221); assay: In vitro binding affinity against cloned mammalian 5-hydroxytryptamine 1D receptor alpha expressed in CHO cells, by using [3H]5-HT as radioligand; format: cell-based
Method in brief: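 Competition binding on CHO-cell membranes (20-60 μg protein) in 50 mM Tris, 5 mM MgCl2, 0.1% ascorbic acid, pH 7.4. Nonspecific binding defined with excess serotonin. 11 drug concentrations, each in duplicate. Incubated 1 h at room temperature, protected from light, then filtered and scintillation counted. IC50 taken from a one-site fit; Ki by Cheng-Prusoff.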

[2] = biological target: T1, 5-hydroxytryptamine receptor 1B (Homo sapiens, UniProt P28222); assay: The compound was tested in vitro for binding affinity against cloned mammalian 5-hydroxytryptamine 1D receptor beta expressed in CHO cells, by using [3H]5-HT as radioligand; format: cell-based; set-up: concentration or dose not given beside the values; settings: concentration not given here
Method in brief: (§1)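 Membranes from CHO cells stably expressing the cloned receptor, made by mechanical disruption in ice-cold Tris/EDTA/EGTA pH 7.4 and differential centrifugation. [3H]serotonin at 1.7 nM in 50 mM Tris, 5 mM MgCl2, 0.1% ascorbic acid, pH 7.4. 11 drug concentrations in duplicate, 1 h at room temperature protected from light, then filtration. Excess serotonin defines nonspecific binding. One-site IC50 fit, Ki by Cheng-Prusoff.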

D(2) dopamine receptor [3] = biological target: T2, D(2) dopamine receptor (Rattus norvegicus, UniProt P61169); assay: Binding affinity rat Dopamine receptor D2 expressed in CHO-K1 cells by [3H]U-86170 displacement.; format: cell-based
[4] = biological target: D(3) dopamine receptor (Rattus norvegicus) (UniProt P19020); assay: The compound was tested in vitro for binding affinity against cloned mammalian Dopamine receptor D3 expressed in CHO cells by, using [3H]spiperone as radioligand; inactive at 10E-6 M; format: cell-based
Rattus norvegicus [5] = assay: In vivo changes in different brain area levels of 5-HTP in reserpinized rat corpus striatum.; format: functional
Method in brief: (§2)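 Male Sprague-Dawley rats (200-300 g) pretreated with reserpine 5 mg/kg sc 18 h before. Injection volume 5 mL/kg at neutral pH. Brain-region 5-HTP measured by HPLC with electrochemical detection. Dose-response curves used four to six doses, n = 4.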

Rattus norvegicus [6] = assay: The compound was tested in vivo for biochemical effect against the changes in different brain area levels of DOPA in reserpinized rat corpus striatum; format: functional
Method in brief: (§3)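 Male Sprague-Dawley rats (200-300 g) pretreated with reserpine 5 mg/kg sc 18 h before. Injection volume 5 mL/kg, test solutions at neutral pH. DOPA and 5-HTP in limbic system, striatum and hemispheres measured by HPLC with electrochemical detection. Dose-response curves from four to six dose levels (n = 4) per brain area.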

Rattus norvegicus [7] = assay: In vivo changes in different brain area levels of 5-HTP in reserpinized rat limbic system.; format: functional; method in brief: as §2
Rattus norvegicus [8] = assay: The compound was tested in vivo for biochemical effect against the changes in different brain area levels of DOPA in reserpinized rat limbic system; format: functional
Method in brief: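 Rats (male Sprague-Dawley, 200-300 g) received reserpine 5 mg/kg sc 18 h before. Injections 5 mL/kg at neutral pH. DOPA accumulation measured by HPLC with electrochemical detection as an index of DA or NE synthesis rate. Four to six dose levels, n = 4. ED50 from a sigmoidal fit.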

Rattus norvegicus [9] = assay: In vivo for biochemical effect against brain area levels of 5-HTP in reserpinized rat hemispheres (mainly cortex).; format: functional; method in brief: as §3
Rattus norvegicus [10] = assay: The compound was tested in vivo for biochemical effect against the changes in different brain area levels of DOPA in reserpinized rat hemispheres (mainly cortex); inactive at dose 50 uM/kg; Inactive; format: functional, organism-based
Rattus norvegicus [11] = assay: The compound was tested in vivo for biochemical effect against the changes in different brain area levels of DOPA in reserpinized rat hemispheres (mainly cortex); inactive at the highest dose tested (3.1); format: functional, organism-based; method in brief: as §3
D(2) dopamine receptor [12] = biological target: T2, D(2) dopamine receptor; assay: In vitro binding affinity against cloned mammalian Dopamine receptor D2 expressed in CHO cells using [3H]U-86170 as radioligand; format: cell-based; settings: read-out: Ki
Method in brief: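 Membranes from CHO cells (20-60 μg protein) in 20 mM HEPES, 10 mM MgSO4, pH 7.4. Nonspecific binding defined with excess haloperidol. 11 concentrations, each in duplicate. Incubated 1 h at room temperature, then filtered and counted. IC50 from a one-site competition fit, converted to Ki by Cheng-Prusoff.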

D(3) dopamine receptor = D(3) dopamine receptor (Rattus norvegicus, UniProt P19020); assay: In vitro binding affinity against cloned mammalian Dopamine receptor D3 expressed in CHO cells by, using [3H]-spiperone as radioligand; format: cell-based
Rattus norvegicus [13] = assay: The compound was tested in vivo for biochemical effect against the changes in different brain area levels of DOPA in reserpinized rat limbic system at dose 12.5 uM/kg; Partial effect; format: functional, organism-based
Rattus norvegicus [14] = assay: The compound was tested in vivo for biochemical effect against the changes in different brain area levels of DOPA in reserpinized rat corpus striatum at dose 12.5 uM/kg; Partial effect; format: functional, organism-based; method in brief: as §3
Rattus norvegicus [15] = assay: The compound was tested in vivo for biochemical effect against the changes in different brain area levels of DOPA in reserpinized rat hemispheres (mainly cortex)at dose 12.5 uM/kg; Partial effect; format: functional, organism-based
[16] = biological target: T1, 5-hydroxytryptamine receptor 1B; assay: In vitro binding affinity against cloned mammalian 5-hydroxytryptamine 1D receptor beta expressed in CHO cells, by using [3H]5-HT as radioligand; format: cell-based; method in brief: as §1
Rattus norvegicus [17] = assay: The compound was tested in vivo for biochemical effect against the changes in different brain area levels of DOPA in reserpinized rat hemispheres (mainly cortex)at dose 50 uM/kg; inactive; format: functional, organism-based
Rattus norvegicus [18] = assay: The compound was tested in vivo for biochemical effect against the changes in different brain area levels of DOPA in reserpinized rat limbic system at dose 12.5 uM/kg; Inactive; format: functional, organism-based
Rattus norvegicus [19] = assay: The compound was tested in vivo for biochemical effect against the changes in different brain area levels of DOPA in reserpinized rat hemispheres (mainly cortex)at dose 12.5 uM/kg; Inactive; format: functional, organism-based
Rattus norvegicus [20] = assay: The compound was tested in vivo for biochemical effect against the changes in different brain area levels of DOPA in reserpinized rat corpus striatum at dose 12.5 uM/kg; Inactive; format: functional, organism-based; method in brief: as §3
Rattus norvegicus [21] = assay: The compound was tested in vivo for biochemical effect against the changes in different brain area levels of DOPA in reserpinized rat limbic system at does 50 uM/kg; Inactive; format: functional, organism-based; method in brief: as §3
Rattus norvegicus [22] = assay: The compound was tested in vivo for biochemical effect against the changes in different brain area levels of DOPA in reserpinized rat corpus striatum at dose 50 uM/kg; Inactive; format: functional, organism-based; method in brief: as §3
Rattus norvegicus [23] = assay: The compound was tested in vivo for biochemical effect against the changes in different brain area levels of DOPA in reserpinized rat hemispheres (mainly cortex)at does 50 uM/kg; Inactive; format: functional, organism-based; method in brief: as §3

T1 sequence (P28222 whole entry): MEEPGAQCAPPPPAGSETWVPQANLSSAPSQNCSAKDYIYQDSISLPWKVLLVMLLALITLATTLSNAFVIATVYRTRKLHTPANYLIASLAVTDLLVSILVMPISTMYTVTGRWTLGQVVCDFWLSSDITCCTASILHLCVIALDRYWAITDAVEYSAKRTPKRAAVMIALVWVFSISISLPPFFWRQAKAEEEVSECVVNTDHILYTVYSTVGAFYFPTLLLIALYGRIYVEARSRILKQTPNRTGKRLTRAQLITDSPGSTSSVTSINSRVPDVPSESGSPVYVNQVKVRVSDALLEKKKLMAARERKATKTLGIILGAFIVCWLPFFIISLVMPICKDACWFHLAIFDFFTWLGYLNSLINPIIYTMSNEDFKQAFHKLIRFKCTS
Sequence of D(3) dopamine receptor (P19020 whole entry): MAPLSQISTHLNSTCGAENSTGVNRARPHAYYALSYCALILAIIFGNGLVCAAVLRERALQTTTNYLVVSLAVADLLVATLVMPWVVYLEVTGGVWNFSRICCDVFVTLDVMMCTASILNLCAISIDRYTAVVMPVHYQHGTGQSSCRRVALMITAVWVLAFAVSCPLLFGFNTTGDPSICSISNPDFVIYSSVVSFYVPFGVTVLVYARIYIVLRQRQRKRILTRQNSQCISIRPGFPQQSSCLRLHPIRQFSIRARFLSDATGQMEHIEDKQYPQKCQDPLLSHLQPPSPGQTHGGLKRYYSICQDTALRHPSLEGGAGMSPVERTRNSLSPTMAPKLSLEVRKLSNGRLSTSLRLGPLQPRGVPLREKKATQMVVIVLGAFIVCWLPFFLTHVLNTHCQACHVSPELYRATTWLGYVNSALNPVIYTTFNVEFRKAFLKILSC
T2 sequence (P61169 whole entry): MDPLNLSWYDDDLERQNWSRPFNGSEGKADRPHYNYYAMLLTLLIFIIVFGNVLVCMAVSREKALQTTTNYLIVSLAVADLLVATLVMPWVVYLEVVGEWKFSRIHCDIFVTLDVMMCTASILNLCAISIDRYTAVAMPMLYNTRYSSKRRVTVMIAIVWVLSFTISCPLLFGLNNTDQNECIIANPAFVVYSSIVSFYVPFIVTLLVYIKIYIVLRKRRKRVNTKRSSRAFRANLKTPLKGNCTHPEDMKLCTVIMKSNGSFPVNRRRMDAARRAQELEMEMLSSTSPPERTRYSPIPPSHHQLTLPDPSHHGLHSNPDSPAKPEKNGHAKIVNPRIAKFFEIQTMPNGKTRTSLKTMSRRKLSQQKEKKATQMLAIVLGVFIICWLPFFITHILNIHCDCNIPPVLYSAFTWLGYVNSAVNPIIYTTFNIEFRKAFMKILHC
Sequence of 5-hydroxytryptamine receptor 1D (P28221 whole entry): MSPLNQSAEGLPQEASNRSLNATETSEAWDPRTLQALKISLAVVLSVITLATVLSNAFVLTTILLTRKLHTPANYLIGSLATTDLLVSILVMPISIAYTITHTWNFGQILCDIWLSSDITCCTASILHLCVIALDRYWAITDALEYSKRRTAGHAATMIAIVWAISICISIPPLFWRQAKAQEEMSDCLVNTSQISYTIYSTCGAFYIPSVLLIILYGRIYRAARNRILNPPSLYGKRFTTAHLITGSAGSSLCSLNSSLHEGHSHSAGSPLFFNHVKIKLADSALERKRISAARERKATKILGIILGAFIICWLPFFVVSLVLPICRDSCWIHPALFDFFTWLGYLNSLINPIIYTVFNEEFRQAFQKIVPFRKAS
Sequence of D(3) dopamine receptor (Rattus norvegicus) (P19020 whole entry): as the sequence (P19020 whole entry) above

Compound	Ki [1]	Ki (D(2) dopamine receptor [3])	Ki (D(2) dopamine receptor [12])	Ki [16]	Ki (D(3) dopamine receptor; read-out: Ki)	ED50 (Rattus norvegicus [5])	ED50 (Rattus norvegicus [6])	ED50 (Rattus norvegicus [7])	ED50 (Rattus norvegicus [8])	ED50 (Rattus norvegicus [9])	also measured
CCCN(CCC)[C@@H]1CCc2ccc3[nH]ccc3c2C1											ED50 (Rattus norvegicus [11]): inactive
O=Cc1c[nH]c2ccc3c(c12)CC(N1CCCC1)CC3 (stereo unspecified)			> 1000 nM			0.58 µmol/kg		0.58 µmol/kg		0.86 µmol/kg	Ki (D(3) dopamine receptor; cho): Not Active; ED50 (Rattus norvegicus [13]): Weak activity; ED50 (Rattus norvegicus [14]): Weak activity; ED50 (Rattus norvegicus [15]): Weak activity
CCCN(Cc1ccccc1)C1CCc2ccc3[nH]ccc3c2C1 (stereo unspecified)	192 nM	22 nM		4610 nM	43 nM	6.87 µmol/kg	8.77 µmol/kg	7.58 µmol/kg	8.1 µmol/kg	6.72 µmol/kg	ED50 (Rattus norvegicus [17]): inactive
CN(C)[C@H]1CCc2ccc3[nH]cc(C=O)c3c2C1			250 nM			12.1 µmol/kg		13.1 µmol/kg		15.3 µmol/kg	ED50 (Rattus norvegicus [21]): inactive; ED50 (Rattus norvegicus [22]): inactive; ED50 (Rattus norvegicus [23]): inactive

More lines, main results first:

Ki [1]	Ki (D(2) dopamine receptor [3])	Ki (D(2) dopamine receptor [12])	Ki [16]	Ki (D(3) dopamine receptor; read-out: Ki)	Compound	ED50 (Rattus norvegicus [5])	ED50 (Rattus norvegicus [6])	ED50 (Rattus norvegicus [7])	ED50 (Rattus norvegicus [8])	ED50 (Rattus norvegicus [9])	also measured
77 nM	94 nM				c1cc2c3c(ccc2[nH]1)CCC(N1CCCC1)C3 (stereo unspecified)	0.066 µmol/kg	3.26 µmol/kg	0.092 µmol/kg	1.57 µmol/kg	0.051 µmol/kg	inhibition [2]: < 45%; inhibition [4]: < 45%; ED50 (Rattus norvegicus [10]): inactive
5 nM		62 nM	119 nM	154 nM	CCCN(CCCCN1C(=O)CC(C)(C)CC1=O)[C@@H]1CCc2ccc3[nH]cc(C=O)c3c2C1	2.98 µmol/kg		3.78 µmol/kg		4.63 µmol/kg	ED50 (Rattus norvegicus [18]): inactive; ED50 (Rattus norvegicus [19]): inactive; ED50 (Rattus norvegicus [20]): inactive
